Reference: publication PMC2726660 (Archives of biochemistry and biophysics, 2009)
Read-outs that look alike come from different tables or passages of the source. Values belong to the compound of their own block, whether it stands above or below them.

Experiments:
[1] = cited from earlier work
[2] = tested on: purified bovine brain tubulin; assay: Electron microscopy of polymer morphology; format: biochemical; settings: 10 μM compound, 10 μM tubulin, 0.75 M glutamate, 30 min at 30 °C
Summary of the method: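 Purified bovine brain tubulin with microtubule-associated proteins removed, at 10 μM, in 0.75 M monosodium glutamate (stock pH 6.6), 10 μM GTP and 4% DMSO. Test compound at 10 μM, with a no-addition control. After 30 min at 30 °C, aliquots were put on carbon-coated Formvar copper grids and stained with 5-10 drops of 1% uranyl acetate. Excess stain was wicked off and grids examined by TEM.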

[3] = tested on: MCF-7 human breast carcinoma cells; assay: Growth of human breast carcinoma MCF-7 cells; format: cell-based; settings: for IC50: read-out: Inhibition of cell growth IC50 (μM) ± S. D., MCF-7 cells, 48 h, sulforhodamine B
Summary of the method: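 MCF-7 cells from the NCI drug screening group, grown in RPMI with 10% heat-treated fetal bovine serum. About 5,000 cells per well seeded, adhered overnight, then exposed to test compound for 48 h at 37 °C in humidified 5% CO2; final DMSO 0.5% (v/v). Growth read as cellular protein by sulforhodamine B staining. IC50 is 50% growth inhibition.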

tubulin [4] = assay: Binding of radiolabeled colchicine to tubulin; design: species or system bovine
preformed microtubules = assay: Binding of radiolabeled paclitaxel to preformed microtubules; settings: unpublished data
[5] = tested on: purified bovine brain tubulin; assay: Turbidimetric tubulin assembly assay in glutamate; format: biochemical
cultured cells = assay: Microtubule bundle formation in cultured cells; format: cell-based; settings: synthetic compound
tubulin [6] = assay: Binding of [3H]vinblastine to tubulin; settings: authors' attempt to reproduce ref 3
tubulin [7] = settings: cited from earlier work
[8] = tested on: purified bovine brain tubulin; assay: Centrifugal assay for spiral formation; format: biochemical; settings: threshold EC50 < 100 μM
Summary of the method: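 Purified bovine brain tubulin (MAP-free) at 10 μM in 0.75 M monosodium glutamate (stock pH 6.6), 10 μM GTP, 4% (v/v) DMSO as compound solvent. Incubated 20 min at 30 °C, then centrifuged 15 min at room temperature (about 20 °C). Lowry protein measured in supernatant and in uncentrifuged mixture. EC50 is the concentration removing 50% of tubulin from the supernatant versus no-compound reactions.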

Compound: (+)-rhazinilam
- activity of the enantiomer, in words [1]: inactive

Compound: CC[C@]1(O)C[C@@H]2CN(CCc3c([nH]c4ccccc34)[C@@](C(=O)OC)(c3cc4c(cc3OC)N(C)[C@H]3[C@@](O)(C(=O)OC)[C@H](OC(C)=O)[C@]5(CC)C=CCN6CC[C@]43[C@@H]65)C2)C1 [vinblastine]
- morphology of polymer formed in glutamate with 10 μM GTP [2]: typical tight spirals

- IC50 [3]: 0.97 ± 0.3 µM
- inhibition of the binding of radiolabeled colchicine to tubulin (tubulin [4]): no inhibitory effect
- inhibition of the binding of radiolabeled paclitaxel to preformed microtubules (preformed microtubules): no inhibitory effect
- inhibition of the binding of [3H]vinblastine to tubulin (tubulin [6]): unable to reproduce this result
Compound: (−)-rhazinilam
- disassembly of polymer at 0 °C ([5]; 20 μM compound + 0.4 mM GTP, 0.75 M glutamate (Fig. 5, curve 4)): little disassembly
- disassembly of polymer at 0 °C ([5]; 20 μM compound, no GTP, 0.75 M glutamate (Fig. 5, curve 2)): disassembled slowly in the cold
- concentration at end of the inhibitory effect on tubulin assembly ([5]; 0.8 M glutamate, 0.4 mM GTP, 10 μM tubulin (Fig. 2, curve 4)): 3 µM
- concentration at onset of spiral induction ([5]; 0.8 M glutamate, 0.4 mM GTP, 10 μM tubulin (Fig. 2, curve 5)): 4 µM
- effect on microtubules in cultured cells (cultured cells): formation of extensive bundled microtubules
- inhibition of the binding of [3H]vinblastine to tubulin (tubulin [7]): inhibited the binding

- IC50 [3]: 1.8 ± 0.7 µM
Compound: (±)-rhazinilam
- activity in the tubulin-based (spiralization) assay, in words [8]: approximately half as active as (−)-rhazinilam
- activity in the cell-based (MCF-7) assay, in words ([3]; threshold IC50 < 10 μM): approximately half as active as (−)-rhazinilam

- IC50 [3]: 3.8 ± 1 µM
Compound: CC12CCCn3ccc(c31)-c1ccccc1NC(=O)CC2 (stereo not shown) [Compound 5]
